We go through 4 compounds from publication PMC3359464 (Medicinal Chemistry Research, 2011).

Residues, ends and D or L forms follow the SMILES beside them.

The target in series [1] is T1, APM (Sus scrofa, UniProt P15145).
T1 sequence (P15145 2-963): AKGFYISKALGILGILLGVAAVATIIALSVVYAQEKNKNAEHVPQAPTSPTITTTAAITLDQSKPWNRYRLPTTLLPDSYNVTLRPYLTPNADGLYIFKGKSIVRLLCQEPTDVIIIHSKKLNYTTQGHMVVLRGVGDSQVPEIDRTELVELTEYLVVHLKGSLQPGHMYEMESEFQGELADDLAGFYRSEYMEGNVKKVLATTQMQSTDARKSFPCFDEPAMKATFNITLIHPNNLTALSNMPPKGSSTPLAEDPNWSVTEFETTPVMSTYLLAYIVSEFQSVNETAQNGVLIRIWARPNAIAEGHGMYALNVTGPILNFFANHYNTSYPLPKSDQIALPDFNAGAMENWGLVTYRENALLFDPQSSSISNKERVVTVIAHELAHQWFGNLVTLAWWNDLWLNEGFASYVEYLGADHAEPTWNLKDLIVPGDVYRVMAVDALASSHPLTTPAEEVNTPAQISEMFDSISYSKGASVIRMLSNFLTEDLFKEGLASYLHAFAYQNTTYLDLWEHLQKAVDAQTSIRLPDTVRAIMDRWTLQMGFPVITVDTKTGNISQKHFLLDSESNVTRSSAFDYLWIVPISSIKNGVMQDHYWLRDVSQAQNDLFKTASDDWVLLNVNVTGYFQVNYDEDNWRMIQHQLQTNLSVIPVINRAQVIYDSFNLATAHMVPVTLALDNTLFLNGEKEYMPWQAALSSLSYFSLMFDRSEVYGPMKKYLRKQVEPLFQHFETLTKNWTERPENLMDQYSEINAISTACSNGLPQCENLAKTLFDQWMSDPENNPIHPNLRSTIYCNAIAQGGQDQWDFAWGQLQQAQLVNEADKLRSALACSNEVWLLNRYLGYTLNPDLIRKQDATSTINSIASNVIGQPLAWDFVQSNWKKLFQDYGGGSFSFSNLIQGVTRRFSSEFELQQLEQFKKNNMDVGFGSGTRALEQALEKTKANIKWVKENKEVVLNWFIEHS
As to the kind of experiment: Degradation rates of EMs by purified APM with and without inhibitors. The format is biochemical.

Series [2] relates to rat spinal cord homogenate. The settings on record: ref Sugimoto-Watanabe et al., [1999]; cited from earlier work.
The subject of another series is DPP IV. As to the kind of experiment: Degradation rates of EMs by purified DPP IV with and without inhibitors. The format is biochemical. In outline: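 Commercial purified DPP IV at 0.002 mg protein/ml incubated with endomorphin and test compound (1 mM solutions in 50 mM Tris–HCl, pH 7.4) at 37°C for 0, 7.5, 15, 22.5 and 30 min. Stopped on ice with 1 M HCl, centrifuged, RP-HPLC on C18 (0.1% TFA/acetonitrile gradient). k from linear regression of ln(A/A0) versus time; % inhibition from k with and without inhibitor. Three experiments in duplicate; mean ± SEM.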

The target of series [3] is T2, APM (Sus scrofa, UniProt P15145, species not given).
T2 sequence (P15145 2-963): T1 sequence (P15145 2-963)
As to the kind of experiment: Degradation rates of EMs by purified APM with and without inhibitors. The format is biochemical. The conditions noted are these: purified APM (commercially available enzyme), pH 7.4.

Series [4] is described as follows: Blood-brain barrier crossing. The format is in vivo. The conditions noted are these: preliminary results.
Setting [5] is: substrate EM-1, 37°C, 0-30 min, Tris-HCl pH 7.4.
[6] abbreviates: substrate EM-2, 37°C, 0-30 min, Tris-HCl pH 7.4.

In the case of `CCCCC[C@H](CC(=O)NO)C(=O)N[C@H](C(=O)N1CCC[C@H]1CO)C(C)C` [Actinonin, actinonin], at APM [1] (setting [5]), the “100 × k, degradation rate of EM-1 by APM in the presence of inhibitor” value worked out at 1.88 ± 0.09 min⁻¹. In addition, the “100 × k, degradation rate of EM-2 by APM in the presence of inhibitor” value at APM [1] (setting [6]) was determined as 1.50 ± 0.05 min⁻¹. For the same compound, the “Effect on EM-1 degradation in rat spinal cord homogenate” value in series [2] is “significantly blocked EM-1 degradation”.
For `NC(=O)[C@H](Cc1ccccc1)NC(=O)[C@H](Cc1c[nH]c2ccccc12)NC(=O)[C@@H]1CCCN1C(=O)[C@@H](N)Cc1ccc(O)cc1` [EM-1, Tyr-Pro-Trp-Phe-NH2], the half-life with DPP IV (purified DPP IV (commercially available enzyme), pH 7.4) was found to be 16.7 ± 0.52 min; on APM [3], 19.7 ± 0.5 min. In addition, the “Resistance to DPP IV relative to EM-2” value with DPP IV (without inhibitor) was “about 1.5 times”. Further, the “100 × k, degradation rate of EM-1 by DPP IV alone” value in the series with DPP IV (without inhibitor, 37°C) stood at 4.12 ± 0.2 min⁻¹. For the same compound, on APM [1] (without inhibitor, 37°C), the “100 × k, degradation rate of EM-1 by APM alone” value came to 3.51 ± 0.09 min⁻¹.
Take `C[C@H](NC(=O)[C@@H]1CCCN1C(=O)[C@@H](N)Cc1ccc(O)cc1)C(N)=O` [EMDB-2, Tyr-Pro-Ala-NH2] (H-Tyr-Pro-Ala-NH2; N-terminus assumed): in series [4], the “Crossing of the blood-brain barrier” value is reported as “do not cross the blood–brain barrier”.
Regarding Ile-Pro-Ile [Diprotin A], the “100 × k, degradation rate of EM-1 by DPP IV in the presence of inhibitor” value with DPP IV (setting [5]) was found to be 0.13 ± 0.01 min⁻¹. The “100 × k, degradation rate of EM-2 by DPP IV in the presence of inhibitor” value in the series with DPP IV (setting [6]) is 0.18 ± 0.01 min⁻¹.
